According to publication PMC3153576 (Biochemistry, 2011):

Legend:
Assay type in all cases: binding
PRMT1 = PRMT1 (Rattus norvegicus, UniProt Q63009); test: Stopped-flow dissociation from PRMT1; details: compared with second phase in methylation course
PRMT1-SAH complex [1] = molecular target: T1, PRMT1-SAH complex (Rattus norvegicus, UniProt Q63009); test: Stopped-flow dissociation from PRMT1-SAH; details: 100 μM SAH
Summary of the method: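 Trapping experiment using rat His-PRMT1. 0.4 μM fluorescein-labelled H4 peptide (H4FLme1 or H4FLme2) was premixed with 2 μM PRMT1 and 100 μM SAH, then rapidly mixed with 50 μM unlabelled H4(1–20). Fluorescence recovery read at ex 495 nm, 510 nm long-pass emission; 4–6 injections averaged; double-exponential fit.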

PRMT1-SAH complex [2] = molecular target: T1, PRMT1-SAH complex; test: Stopped-flow association with PRMT1-SAH
Summary of the method: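 His-tagged rat PRMT1 expressed in E. coli and Ni-resin purified. PRMT1 (2, 4, 6 μM) was preincubated with 100 μM SAH, then rapidly mixed with 0.4 μM fluorescein-labelled H4 peptide. Fluorescence quench read at ex 495 nm, 510 nm long-pass emission; 4–6 shots averaged. Traces fit double-exponential; kobs versus PRMT1 fit to two-step model for k1, k−1, k2, k−2.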

T1 sequence (Q63009 whole entry, one chain of several): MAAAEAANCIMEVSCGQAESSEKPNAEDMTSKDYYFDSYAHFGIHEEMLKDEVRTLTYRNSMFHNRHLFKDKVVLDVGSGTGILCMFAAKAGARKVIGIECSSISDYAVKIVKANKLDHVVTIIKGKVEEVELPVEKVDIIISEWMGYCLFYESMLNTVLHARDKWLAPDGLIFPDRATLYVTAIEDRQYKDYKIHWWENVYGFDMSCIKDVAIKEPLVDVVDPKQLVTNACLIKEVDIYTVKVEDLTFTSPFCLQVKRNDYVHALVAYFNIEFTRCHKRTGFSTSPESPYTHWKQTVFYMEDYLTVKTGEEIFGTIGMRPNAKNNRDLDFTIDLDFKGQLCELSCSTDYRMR
Sequence of PRMT1 (Q63009 whole entry): as the sequence (Q63009 whole entry, one chain of several) above

| Dissociation rate constant relative to slow-phase (methylation) rate constants (PRMT1) | koff from PRMT1-SAH relative to apo-PRMT1 (PRMT1-SAH complex [1]) | Observed first-order rate constant for binding (kobs) (PRMT1-SAH complex [2]; 2 μM PRMT1 in presence of the cofactor) [s⁻¹] | Association rate constant with PRMT1-SAH relative to apo PRMT1 (PRMT1-SAH complex [2]; 100 μM SAH) | k2 + k−2 (plateau of the slow phase) (PRMT1-SAH complex [2]; two-step binding model (eq 5), 100 μM SAH, 30°C) [s⁻¹] | Substance |
| --- | --- | --- | --- | --- | --- |
| several thousand-fold larger | – | – | – | – | Ac-SGRme2GKGGKGDpr(FL)GKGGAKRHRK [H4FLme2] |
| several thousand-fold larger | about three-fold lower | 248 ± 3 | two-fold higher | 36 ± 2 | Ac-SGRme1GKGGKGDpr(FL)GKGGAKRHRK [H4FLme1] |
